The target of experiment [1] is T1, NAD-dependent protein deacylase sirtuin-5, mitochondrial (Homo sapiens, UniProt Q9NXA8). As to the kind of experiment: Stabilization of human SIRT5 assessed as change in melting temperature at 100 uM by thermal shift assay. The gist of the method:
(§1)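 Recombinant wild-type SIRT5 at 0.2 mg/ml final in 20 mM Bis-Tris propane pH 7.5 with 150 mM NaCl. The dye was 0.1 mM 1,8-ANS, and compound was at 100 μM with DMSO as the vehicle reference. Wells were overlaid with silicon oil and heated continuously from 25 °C to 90 °C. Tm came from fluorescence melt curves versus the DMSO control. Each reaction was run in quadruplicate.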
Target sequence in this assay (Q9NXA8 37-310 limits assumed): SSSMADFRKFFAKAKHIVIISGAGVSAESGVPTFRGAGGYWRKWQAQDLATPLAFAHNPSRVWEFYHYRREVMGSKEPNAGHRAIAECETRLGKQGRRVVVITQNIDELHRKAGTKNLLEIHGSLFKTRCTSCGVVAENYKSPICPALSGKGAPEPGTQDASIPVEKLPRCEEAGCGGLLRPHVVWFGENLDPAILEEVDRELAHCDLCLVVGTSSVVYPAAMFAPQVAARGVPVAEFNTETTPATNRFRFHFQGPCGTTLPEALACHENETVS

In experiment [2] the target is T1, NAD-dependent protein deacylase sirtuin-5, mitochondrial. As to the kind of experiment: Inhibition of human SIRT5 using fluorogenic substrate preincubated for 1 hr in presence of NAD followed by substrate addition and measured after 15 to 30 mins by trypsin-coupled fluorescence plate reader analysis.
Target sequence in this assay (Q9NXA8 whole entry): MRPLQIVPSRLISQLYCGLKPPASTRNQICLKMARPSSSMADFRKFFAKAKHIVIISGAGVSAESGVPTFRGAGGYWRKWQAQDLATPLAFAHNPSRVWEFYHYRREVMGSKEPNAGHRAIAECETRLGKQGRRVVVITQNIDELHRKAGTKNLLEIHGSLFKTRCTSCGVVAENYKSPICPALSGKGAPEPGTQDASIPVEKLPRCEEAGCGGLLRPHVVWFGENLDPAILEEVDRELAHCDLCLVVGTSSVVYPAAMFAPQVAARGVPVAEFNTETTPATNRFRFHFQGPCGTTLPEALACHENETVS
Experiment [3] has the same target. As to the kind of experiment: Stabilization of wild type human SIRT5 assessed as melting temperature at 100 uM by thermal shift assay. Summed up: as §1
Target sequence in this assay (Q9NXA8 37-310 limits assumed): as the sequence (Q9NXA8 37-310 limits assumed) above

Experimental findings from ChEMBL document CHEMBL5108003, “Identification of 2-hydroxybenzoic acid derivatives as selective SIRT5 inhibitors” (Eur J Med Chem, 2022) are described below.

Consider `Cc1ccc(-c2csc(NC(=S)Nc3ccc(C(=O)O)c(O)c3)n2)cc1`, for which the ΔTm in experiment [1] turned out to be 1.4 °C.

Regarding `N#Cc1ccc(-c2csc(NC(=S)Nc3ccc(C(=O)O)c(O)c3)n2)cc1`, in experiment [1], the ΔTm is 2.1 °C.

As to `O=C(O)c1ccc(NC(=S)Nc2nc(-c3ccc(Br)cc3)cs2)cc1O`, in experiment [1], the ΔTm stood at 1.2 °C.

Turning to `Cc1cccc(-c2csc(NC(=S)Nc3ccc(C(=O)O)c(O)c3)n2)c1`, in experiment [1], the ΔTm stood at 1.2 °C.

In the case of `O=C(O)c1ccc(NC(=S)Nc2nc(-c3cccc(F)c3)cs2)cc1O`, in experiment [1], the ΔTm amounted to 1.22 °C.

As for `CC(=O)Nc1ccccc1-c1csc(NC(=S)Nc2ccc(C(=O)O)c(O)c2)n1`, in experiment [1], the ΔTm amounted to 0.9 °C.

As to `O=C(O)c1ccc(NC(=S)Nc2nc(-c3ccc(O)cc3)cs2)cc1O`, the ΔTm in experiment [1] is 0.8 °C.

For `CC(=O)Nc1ccc(-c2csc(Nc3ccc(C(=O)O)cc3)n2)cc1`, the IC50 in experiment [2] worked out at 201 µM. The ΔTm in experiment [1] worked out at 0.53 °C.

Turning to `O=C(O)c1ccc(NC(=S)Nc2nc(-c3ccc(F)c(S(=O)(=O)NCc4ccccc4)c3)cs2)cc1O`, the ΔTm in experiment [1] is 1.9 °C.

Take `Cc1ccc(C(=O)Nc2ccc(S(=O)(=O)O)c3cc(S(=O)(=O)O)cc(S(=O)(=O)O)c23)cc1NC(=O)c1cccc(NC(=O)Nc2cccc(C(=O)Nc3cc(C(=O)Nc4ccc(S(=O)(=O)O)c5cc(S(=O)(=O)O)cc(S(=O)(=O)O)c45)ccc3C)c2)c1`: the midpoint of thermal melting (Tm) in experiment [3] was 51 °C.

In the case of `COc1ccc(-c2csc(NC(=S)Nc3ccc(C(=O)O)c(O)c3)n2)cc1`, the ΔTm in experiment [1] is 0.9 °C.

For `O=C(O)c1ccc(NC(=S)Nc2nc(-c3ccc(C(F)(F)F)cc3)cs2)cc1O`, in experiment [2], the IC50 turned out to be 24.3 µM. For the same molecule, in experiment [1], the ΔTm was found to be 1.2 °C.

In the case of `N#Cc1ccc(-c2csc(NC(=S)Nc3ccc(C(=O)O)c(O)c3)n2)c(F)c1`, in experiment [1], the shift in melting temperature (ΔTm) came to 1.9 °C.

Take `N#Cc1ccc(-c2csc(NC(=S)Nc3ccc(C(=O)O)c(O)c3)n2)cc1F`: the ΔTm in experiment [1] turned out to be 1.8 °C.

For the molecule `CCOC(=O)c1ccc(Nc2nc(-c3ccc(NC(C)=O)cc3)cs2)cc1O`, in experiment [2], the IC50 is more than 400 µM. Moreover, the thermal shift (ΔTm) in experiment [1] was determined as 0.12 °C.

`O=C(O)c1ccc(NC(=S)Nc2nc(-c3ccc(F)cc3F)cs2)cc1O`: the ΔTm in experiment [1] worked out at 1.9 °C.

In the case of `COc1cccc(-c2csc(NC(=S)Nc3ccc(C(=O)O)c(O)c3)n2)c1`, the ΔTm in experiment [1] is 0.9 °C.

As to `Cc1ccccc1-c1csc(NC(=S)Nc2ccc(C(=O)O)c(O)c2)n1`, the ΔTm in experiment [1] stood at 1.1 °C.

In the case of `O=C(O)c1ccc(NC(=S)Nc2nc(-c3ccc(F)cc3)cs2)cc1O`, the ΔTm in experiment [1] amounted to 1.3 °C.

`O=C(O)c1ccc(NC(=S)Nc2nc(-c3ccc([N+](=O)[O-])c(F)c3)cs2)cc1O`: the ΔTm in experiment [1] was 1.8 °C.

For the molecule `O=C(O)c1ccc(NC(=S)Nc2nc(-c3ccc([N+](=O)[O-])c(S(=O)(=O)NCc4ccccc4)c3)cs2)cc1O`, in experiment [1], the thermal shift (ΔTm) amounted to 1.8 °C.

Turning to `CC(=O)Nc1cccc(-c2csc(NC(=S)Nc3ccc(C(=O)O)c(O)c3)n2)c1`, in experiment [1], the ΔTm was 1.5 °C.

As to `CNS(=O)(=O)c1ccc(-c2csc(NC(=S)Nc3ccc(C(=O)O)c(O)c3)n2)cc1`, the ΔTm in experiment [1] was 0.9 °C.

For `O=C(O)c1ccc(NC(=S)Nc2nc(-c3cccc(O)c3)cs2)cc1O`, in experiment [1], the ΔTm is 0.72 °C.

In the case of `O=C(O)c1ccc(NC(=S)Nc2nc(-c3ccc([N+](=O)[O-])cc3)cs2)cc1O`, in experiment [1], the ΔTm amounted to 1.8 °C.

On to `CNS(=O)(=O)c1cccc(-c2csc(NC(=S)Nc3ccc(C(=O)O)c(O)c3)n2)c1`, for which the ΔTm in experiment [1] turned out to be 0.8 °C.

For `O=C(O)c1ccc(NC(=S)Nc2nc(-c3ccc(Cl)cc3)cs2)cc1O`, in experiment [1], the ΔTm came to 1.1 °C.

`O=C(O)c1ccc(NC(=S)Nc2nc(-c3ccc(F)c(F)c3)cs2)cc1O`: in experiment [1], the ΔTm was found to be 1.8 °C.

As to `O=C(O)c1ccc(NC(=S)Nc2nc(-c3ccccc3F)cs2)cc1O`, in experiment [1], the ΔTm came to 1 °C.

Take `O=C(O)c1ccc(NC(=S)Nc2nc(-c3ccc([N+](=O)[O-])cc3F)cs2)cc1O`: the ΔTm in experiment [1] was found to be 1.6 °C.

Turning to `CC(=O)Nc1ccc(-c2csc(Nc3ccc(C(=O)O)c(O)c3)n2)cc1`, the ΔTm in experiment [1] was found to be 1.8 °C. Moreover, the midpoint of thermal melting (Tm) in experiment [3] was 52.8 °C.

For `CC(=O)Nc1ccc(-c2csc(NC(=S)Nc3ccc(C(=O)O)c(O)c3)n2)cc1`, the ΔTm in experiment [1] was found to be 2.5 °C.

With `O=C(O)c1ccc(NC(=S)Nc2nc(-c3cccc(C(F)(F)F)c3)cs2)cc1O`, the half-inhibitory concentration (IC50) in experiment [2] was determined as 26.8 µM. The ΔTm in experiment [1] amounted to 1.1 °C.

`O=C(O)c1ccc(NC(=S)Nc2nc(-c3ccc(F)c(S(=O)(=O)NC4CCCC4)c3)cs2)cc1O`: in experiment [1], the thermal shift (ΔTm) turned out to be 1.3 °C.

A word on the ΔTm: it is the change in melting temperature against a reference sample. For orientation: IC50 means the concentration at which inhibition is half-maximal. In general, Tm refers to the temperature at the midpoint of the melting transition.
